Test results as given in ChEMBL document CHEMBL3244396, “Synthesis and antileukemic activity of 5-substituted 2,3-dihydro-6,7-bis(hydroxymethyl)-1H-pyrrolizine diesters” (J Med Chem, 1977).

What was measured:
[1] = system: P388; experiment: Antitumor activity against mouse P388 cells allografted in male CDF1 mouse assessed as disease cures by measuring 30-days host survival at 50 mg/kg, ip administered daily for 9 days as saline with Tween-80 solution starting 24 hrs after tumor inoculation relative to control; format: functional; conditions: route intraperitoneal
Method in brief: (§1)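 P388 ascitic cell inoculum given ip to CDF1 mice of the sex in each line. Nine daily ip doses in saline with Tween-80 as vehicle, starting 24 h after inoculation. Median survival time expressed as %T/C (>125 significant); "cure" defined as 30-day survival.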

[2] = system: P388; experiment: Antitumor activity against mouse P388 cells allografted in male CDF1 mouse assessed as disease cures by measuring 30-days host survival at 400 mg/kg, ip administered daily for 9 days as saline with Tween-80 solution starting 24 hrs after tumor inoculation relative to control; format: functional; conditions: route intraperitoneal; method in brief: as §1
[3] = system: Mus musculus; experiment: Toxicity in male CDF1 mouse allografted with mouse P388 cells assessed as animal survival at 50 mg/kg, ip administered daily for 9 days as saline with Tween-80 solution starting 24 hrs after tumor inoculation; format: organism-based; design: dose 50 mg/kg, route intraperitoneal; conditions: in vivo
Method in brief: (§2)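 P-388 leukemia ascitic fluid implanted ip. Compound dosed ip in saline with Tween-80 vehicle, once daily for nine doses from 24 h after tumor inoculation. Acute toxicity scored as toxicity-day survivors per group. Survival was followed up to 30 days, with 30-day survival counted as "cure". Follows NCI screening protocols.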

[4] = system: Mus musculus; experiment: Toxicity in male CDF1 mouse allografted with mouse P388 cells assessed as animal survival at 100 mg/kg, ip administered daily for 9 days as saline with Tween-80 solution starting 24 hrs after tumor inoculation; format: organism-based; design: dose 100 mg/kg, route intraperitoneal; conditions: in vivo; method in brief: as §2
[5] = system: Mus musculus; experiment: Toxicity in male CDF1 mouse allografted with mouse P388 cells assessed as animal survival at 25 mg/kg, ip administered daily for 9 days as saline with Tween-80 solution starting 24 hrs after tumor inoculation; format: organism-based; design: dose 25 mg/kg, route intraperitoneal; conditions: in vivo; method in brief: as §2
[6] = system: P388; experiment: Antitumor activity against mouse P388 cells allografted in female CDF1 mouse assessed as disease cures by measuring 30-days host survival at 100 mg/kg, ip administered daily for 9 days as saline with Tween-80 solution starting 24 hrs after tumor inoculation relative to control; format: functional; conditions: route intraperitoneal; method in brief: as §1
[7] = system: Mus musculus; experiment: Toxicity in female CDF1 mouse allografted with mouse P388 cells assessed as animal survival at 100 mg/kg, ip administered daily for 9 days as saline with Tween-80 solution starting 24 hrs after tumor inoculation; format: organism-based; design: dose 100 mg/kg, route intraperitoneal; conditions: in vivo; method in brief: as §2
[8] = system: P388; experiment: Antitumor activity against mouse P388 cells allografted in female CDF1 mouse assessed as change in body weight at 25 mg/kg, ip administered daily for 9 days as saline with Tween-80 solution starting 24 hrs after tumor inoculation; format: functional; conditions: route intraperitoneal
Method in brief: (§3)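 Ascitic fluid carrying P388 cells was inoculated ip. Compound was given ip in nine daily doses, starting 24 h after inoculation, in Klucel (hydroxypropylcellulose) suspension or in saline with Tween-80. Body-weight difference (treated minus control) was recorded on day 5. Survival was scored as %T/C of median survival time, and 30-day survival counted as cure.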

[9] = system: Mus musculus; experiment: Toxicity in male CDF1 mouse allografted with mouse P388 cells assessed as animal survival at 200 mg/kg, ip administered daily for 9 days as saline with Tween-80 solution starting 24 hrs after tumor inoculation; format: organism-based; design: dose 200 mg/kg, route intraperitoneal; conditions: in vivo; method in brief: as §2
[10] = system: P388; experiment: Antitumor activity against mouse P388 cells allografted in male CDF1 mouse assessed as disease cures by measuring 30-days host survival at 100 mg/kg, ip administered daily for 9 days as saline with Tween-80 solution starting 24 hrs after tumor inoculation relative to control; format: functional; conditions: route intraperitoneal; method in brief: as §1
[11] = system: P388; experiment: Antitumor activity against mouse P388 cells allografted in female CDF1 mouse assessed as change in body weight at 100 mg/kg, ip administered daily for 9 days as saline with Tween-80 solution starting 24 hrs after tumor inoculation; format: functional; conditions: route intraperitoneal; method in brief: as §3
[12] = system: P388; experiment: Antitumor activity against mouse P388 cells allografted in female CDF1 mouse assessed as disease cures by measuring 30-days host survival at 50 mg/kg, ip administered daily for 9 days as saline with Tween-80 solution starting 24 hrs after tumor inoculation relative to control; format: functional; conditions: route intraperitoneal; method in brief: as §1
[13] = system: P388; experiment: Antitumor activity against mouse P388 cells allografted in male CDF1 mouse assessed as change in body weight at 50 mg/kg, ip administered daily for 9 days as saline with Tween-80 solution starting 24 hrs after tumor inoculation; format: functional; conditions: route intraperitoneal; method in brief: as §3
[14] = system: P388; experiment: Antitumor activity against mouse P388 cells allografted in male CDF1 mouse assessed as disease cures by measuring 30-days host survival at 200 mg/kg, ip administered daily for 9 days as saline with Tween-80 solution starting 24 hrs after tumor inoculation relative to control; format: functional; conditions: route intraperitoneal; method in brief: as §1
[15] = system: P388; experiment: Antitumor activity against mouse P388 cells allografted in male CDF1 mouse assessed as change in body weight at 200 mg/kg, ip administered daily for 9 days as saline with Tween-80 solution starting 24 hrs after tumor inoculation; format: functional; conditions: route intraperitoneal; method in brief: as §3
[16] = system: Mus musculus; experiment: Toxicity in female CDF1 mouse allografted with mouse P388 cells assessed as animal survival at 50 mg/kg, ip administered daily for 9 days as saline with Tween-80 solution starting 24 hrs after tumor inoculation; format: organism-based; design: dose 50 mg/kg, route intraperitoneal; conditions: in vivo; method in brief: as §2
[17] = system: Mus musculus; experiment: Toxicity in female CDF1 mouse allografted with mouse P388 cells assessed as animal survival at 25 mg/kg, ip administered daily for 9 days as saline with Tween-80 solution starting 24 hrs after tumor inoculation; format: organism-based; design: dose 25 mg/kg, route intraperitoneal; conditions: in vivo; method in brief: as §2
[18] = system: P388; experiment: Antitumor activity against mouse P388 cells allografted in female CDF1 mouse assessed as change in body weight at 50 mg/kg, ip administered daily for 9 days as saline with Tween-80 solution starting 24 hrs after tumor inoculation; format: functional; conditions: route intraperitoneal; method in brief: as §3
[19] = system: P388; experiment: Antitumor activity against mouse P388 cells allografted in male CDF1 mouse assessed as change in body weight at 25 mg/kg, ip administered daily for 9 days as saline with Tween-80 solution starting 24 hrs after tumor inoculation; format: functional; conditions: route intraperitoneal; method in brief: as §3
[20] = system: P388; experiment: Antitumor activity against mouse P388 cells allografted in female CDF1 mouse assessed as disease cures by measuring 30-days host survival at 25 mg/kg, ip administered daily for 9 days as saline with Tween-80 solution starting 24 hrs after tumor inoculation relative to control; format: functional; conditions: route intraperitoneal; method in brief: as §1
[21] = system: Mus musculus; experiment: Toxicity in male CDF1 mouse allografted with mouse P388 cells assessed as animal survival at 400 mg/kg, ip administered daily for 9 days as saline with Tween-80 solution starting 24 hrs after tumor inoculation; format: organism-based; design: dose 400 mg/kg, route intraperitoneal; conditions: in vivo; method in brief: as §2
[22] = system: P388; experiment: Antitumor activity against mouse P388 cells allografted in male CDF1 mouse assessed as change in body weight at 100 mg/kg, ip administered daily for 9 days as saline with Tween-80 solution starting 24 hrs after tumor inoculation; format: functional; conditions: route intraperitoneal; method in brief: as §3
[23] = system: P388; experiment: Antitumor activity against mouse P388 cells allografted in male CDF1 mouse assessed as change in body weight at 400 mg/kg, ip administered daily for 9 days as saline with Tween-80 solution starting 24 hrs after tumor inoculation; format: functional; conditions: route intraperitoneal; method in brief: as §3
[24] = system: P388; experiment: Antitumor activity against mouse P388 cells allografted in male CDF1 mouse assessed as disease cures by measuring 30-days host survival at 25 mg/kg, ip administered daily for 9 days as saline with Tween-80 solution starting 24 hrs after tumor inoculation relative to control; format: functional; conditions: route intraperitoneal; method in brief: as §1

With `O=C(NC1CCCCC1)OCc1c(COC(=O)NC2CCCCC2)c(-c2ccc(Cl)c(Cl)c2)n2c1CCC2` the T/C [1] was 166%, the T/C [2] was 79% and the Activity [3] was “Non-toxic”. For the same molecule, the Activity [4] was “Non-toxic”, the Activity [5] was “Non-toxic” and the T/C [6] was 212%. For the same molecule, the Activity [7] was “Non-toxic”, the Activity [8] was -1.1 g and the Activity [9] was “Non-toxic”. The T/C [10] was 187%, the Activity [11] was -2.5 g and the T/C [12] was 174%. For the same molecule, the Activity [13] was -0.6 g, the T/C [14] was 91% and the Activity [15] was -2.8 g. For the same molecule, the Activity [16] was “Non-toxic”, the Activity [17] was “Non-toxic” and the Activity [18] was -2 g. For the same molecule, the Activity [19] was -0.6 g, the T/C [20] was 168% and the Activity [21] was “Non-toxic”. The Activity [22] was -1.2 g, the Activity [23] was -4 g and the T/C [24] was 150%.
